Test results taken from ChEMBL document CHEMBL4414639, “Synthesis, Pharmacological Characterization, and Structure-Activity Relationships of Noncanonical Selective Agonists for α7 nAChRs” (J Med Chem, 2019).
Calls of active or inactive are those of the source. The calls are words filed in the database; no cut-off is given here.

molecular target: T1, 5-hydroxytryptamine receptor 3A (Homo sapiens) (UniProt P46098); assay: Antagonist activity at 5HT3A (unknown origin) transfected in HEK cells assessed as decrease in agonist-induced intracellular calcium release incubated for 30 mins by FRET assay; assay type: cell-based
T1 sequence (whole entry): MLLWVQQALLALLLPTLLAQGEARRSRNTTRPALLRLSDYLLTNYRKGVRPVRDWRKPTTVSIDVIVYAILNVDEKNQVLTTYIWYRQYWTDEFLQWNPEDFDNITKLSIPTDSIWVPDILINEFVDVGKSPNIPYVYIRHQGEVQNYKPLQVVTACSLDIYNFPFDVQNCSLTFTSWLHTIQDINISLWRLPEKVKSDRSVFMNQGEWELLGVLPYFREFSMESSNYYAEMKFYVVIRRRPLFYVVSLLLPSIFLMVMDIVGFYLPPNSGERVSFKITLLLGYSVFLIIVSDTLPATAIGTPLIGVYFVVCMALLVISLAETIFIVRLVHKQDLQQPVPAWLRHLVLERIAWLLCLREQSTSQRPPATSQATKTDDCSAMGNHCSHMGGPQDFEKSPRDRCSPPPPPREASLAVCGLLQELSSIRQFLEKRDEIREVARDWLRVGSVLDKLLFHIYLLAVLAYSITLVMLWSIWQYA
In short: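 CNiFER HEK cell monolayers stably expressing the receptor. Test compound at three concentrations in aCSF, preincubated 30 min at 37 °C, 6% CO2, before agonist addition: epibatidine for α4β2, 5-HT for 5-HT3A. TN-XXL FRET ratio (527/485 nm) read over 120 s at 37 °C, agonist injected at 30 s, triplicate wells. Agonist EC50 shifts fitted. KA computed as [A]/(DR−1) (competitive) or [A]/(Δmax/Δ−1) (noncompetitive). At least three independent experiments. α4β2 stoichiometry not distinguished.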

Question: Which Ka does the source give for `COc1ccc(-c2cc(N(Cc3ccccn3)Cc3ccccn3)nc(N)n2)c(F)c1` here?
Answer: 5.3 µM

Question: With `CC(C)Oc1ccccc1-c1cc(N(Cc2ccccn2)Cc2ccccn2)nc(N)n1` as the molecule, how does the Ka read?
Answer: > 10 µM

Question: For `COc1ccccc1-c1cc(N(Cc2ccccn2)Cc2ccccn2)nc(SC)n1`, which Ka is on record?
Answer: 2.8 µM

Question: For `COc1ccccc1-c1cc(N(Cc2ccccc2)Cc2ccccn2)nc(N)n1`, which Ka is on record?
Answer: 4.1 µM

Question: `COc1ccccc1-c1cc(N(Cc2ccccn2)Cc2ccccn2)nc(C(F)(F)F)n1` was tested. Which Ka did it give?
Answer: 3.7 µM

Question: Which Ka does the source give for `Nc1nc(-c2ccccc2Cl)cc(N(Cc2ccccn2)Cc2ccccn2)n1` here?
Answer: > 10 µM

molecular target: T2, Neuronal acetylcholine receptor subunit alpha-7 (Homo sapiens, UniProt P36544); assay: Agonist activity at human alpha7 nAChR transfected in HEK cells assessed as increase in intracellular calcium release incubated for 30 mins in presence of PNU-120596 by FRET assay; assay type: cell-based
T2 sequence (P36544 whole entry): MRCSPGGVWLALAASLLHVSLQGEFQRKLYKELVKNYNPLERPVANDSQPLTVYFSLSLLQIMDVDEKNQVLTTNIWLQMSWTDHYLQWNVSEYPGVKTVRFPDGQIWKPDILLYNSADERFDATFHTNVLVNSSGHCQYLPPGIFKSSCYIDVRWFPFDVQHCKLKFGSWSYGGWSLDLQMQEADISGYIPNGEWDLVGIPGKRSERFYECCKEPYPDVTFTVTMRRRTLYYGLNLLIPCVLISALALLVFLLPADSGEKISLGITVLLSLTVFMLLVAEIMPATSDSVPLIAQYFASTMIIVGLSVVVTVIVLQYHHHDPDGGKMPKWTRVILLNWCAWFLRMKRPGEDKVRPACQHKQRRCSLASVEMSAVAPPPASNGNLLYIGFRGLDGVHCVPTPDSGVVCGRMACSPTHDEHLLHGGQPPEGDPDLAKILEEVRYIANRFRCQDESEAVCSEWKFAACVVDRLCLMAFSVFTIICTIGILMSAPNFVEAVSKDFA
In short: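 HEK cell line stably expressing α7 nAChR and the CNiFER (TN-XXL) biosensor, grown in DMEM + 10% FBS, 1% glutamine, 37 °C, 6% CO2. Cells preincubated 30 min at 37 °C in aCSF containing 10 μM PNU-120596 (final). Agonist injected at 30 s. FRET ratio (527/485 nm) followed over 120 s at 37 °C, triplicate wells. EC50 from variable-slope sigmoidal fit of mean peak ratios, normalized to the 316 μM response.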

Question: Which EC50 does the source give for `COc1ccc(-c2cc(N(Cc3ccccn3)Cc3ccccn3)nc(N)n2)c(F)c1` here?
Answer: 30 nM

Question: How did the EC50 turn out when `CC(C)Oc1ccccc1-c1cc(N(Cc2ccccn2)Cc2ccccn2)nc(N)n1` was run?
Answer: 890 nM

Question: `COc1ccccc1-c1cc(N(Cc2ccccn2)Cc2ccccn2)nc(SC)n1` was tested. Which EC50 did it give?
Answer: 110 nM

Question: How did the EC50 turn out when `COc1ccccc1-c1cc(N(Cc2ccccc2)Cc2ccccn2)nc(N)n1` was run?
Answer: > 13300 nM

Question: For `COc1ccccc1-c1cc(N(Cc2ccccn2)Cc2ccccn2)nc(C(F)(F)F)n1`, which EC50 is on record?
Answer: 530 nM

Question: Which EC50 does the source give for `Nc1nc(-c2ccccc2Cl)cc(N(Cc2ccccn2)Cc2ccccn2)n1` here?
Answer: 160 nM

molecular target: T2, Neuronal acetylcholine receptor subunit alpha-7; assay: Agonist activity at human alpha7 nAChR expressed in Xenopus laevis oocytes assessed as increase in channel currents at 30 uM at -60 mV holding potential by two electrode voltage clamp assay; assay type: cell-based
In short: (§1)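 Oocytes expressing human α7 nAChR (with human RIC-3 cDNA available), clamped at -60 mV in Ringer's pH 7.2 with 1 µM atropine, 2 mL/min flow. Drug applied 12 s, 211 s washout. Responses normalized to mean of two 60 µM ACh precontrol responses per oocyte. Data from six cells. Concentration-response data fit to the Hill equation. Sequence included 30 µM test compound, then 60 µM ACh, then 10 µM PNU-120596.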

Question: How did the Activity turn out when `COc1ccc(-c2cc(N(Cc3ccccn3)Cc3ccccn3)nc(N)n2)c(F)c1` was run?
Answer: Active

molecular target: T2, Neuronal acetylcholine receptor subunit alpha-7; assay: Agonist activity at human alpha7 nAChR expressed in Xenopus laevis oocytes assessed as increase in channel currents at -60 mV holding potential by two electrode voltage clamp assay relative Ach; assay type: cell-based; in short: as §1

Question: `COc1ccc(-c2cc(N(Cc3ccccn3)Cc3ccccn3)nc(N)n2)c(F)c1` was tested. Which EC50 did it give?
Answer: 110 nM

Question: And the Imax?
Answer: 0.84

molecular target: T2, Neuronal acetylcholine receptor subunit alpha-7; assay: Inhibition of human alpha7 nAChR expressed in Xenopus laevis oocytes assessed as decrease in ACh-induced channel currents at -60 mV holding potential by two electrode voltage clamp assay; assay type: cell-based
In short: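 Human α7 nAChR in oocytes under two-electrode voltage clamp at -60 mV, Ringer's pH 7.2, 2 mL/min. Test compound applied 12 s with 211 s washout, then 60 µM ACh applied. ACh response normalized to the mean of two ACh precontrols per oocyte. Inhibition concentration-response curves from six cells, Hill equation fit.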

Question: How did the IC50 turn out when `COc1ccc(-c2cc(N(Cc3ccccn3)Cc3ccccn3)nc(N)n2)c(F)c1` was run?
Answer: 470 nM

species on record: Mus musculus; assay: Agonist activity at mouse alpha1beta1epsilondelta nAChR expressed in Xenopus laevis oocytes assessed as increase in channel currents at 30 uM at -60 mV holding potential by two electrode voltage clamp assay; assay type: cell-based
In short: (§2)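 Two-electrode voltage clamp on oocytes at -60 mV in Ringer's (115 mM NaCl, 2.5 mM KCl, 1.8 mM CaCl2, 10 mM HEPES, 1 µM atropine, pH 7.2), 4 mL/min flow. Test compound applied 6 s, then 271 s washout. Normalized to mean of two ACh precontrols: 30 µM for α1β1εδ, 100 µM for α3β4, 100 µM for LS α4β2, 10 µM for HS α4β2.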

Question: For `COc1ccc(-c2cc(N(Cc3ccccn3)Cc3ccccn3)nc(N)n2)c(F)c1`, which Activity is on record?
Answer: inactive

molecular target: T3, Neuronal acetylcholine receptor; alpha3/beta4 (Homo sapiens) (UniProt P30926+P32297); assay: Agonist activity at human alpha3beta4 nAChR expressed in Xenopus laevis oocytes assessed as increase in channel currents at 30 uM at -60 mV holding potential by two electrode voltage clamp assay; assay type: cell-based; in short: as §2

Question: `COc1ccc(-c2cc(N(Cc3ccccn3)Cc3ccccn3)nc(N)n2)c(F)c1` was tested. Which Activity did it give?
Answer: inactive

molecular target: T4, Neuronal acetylcholine receptor; alpha4/beta2 (Homo sapiens) (UniProt P17787+P43681); assay: Agonist activity at human (alpha4)2 (beta2)3 nAChR expressed in Xenopus laevis oocytes assessed as increase in channel currents at 30 uM at -60 mV holding potential by two electrode voltage clamp assay; assay type: cell-based; in short: as §2

Question: Which Activity does the source give for `COc1ccc(-c2cc(N(Cc3ccccn3)Cc3ccccn3)nc(N)n2)c(F)c1` here?
Answer: inactive

molecular target: T4, Neuronal acetylcholine receptor; alpha4/beta2 (Homo sapiens); assay: Agonist activity at human (alpha4)3 (beta2)2 nAChR expressed in Xenopus laevis oocytes assessed as increase in channel currents at 30 uM at -60 mV holding potential by two electrode voltage clamp assay; assay type: cell-based; in short: as §2

Question: Which Activity does the source give for `COc1ccc(-c2cc(N(Cc3ccccn3)Cc3ccccn3)nc(N)n2)c(F)c1` here?
Answer: inactive

species on record: Mus musculus; assay: Inhibition of mouse alpha1beta1epsilondelta nAChR expressed in Xenopus laevis oocytes assessed as increase in channel currents at 30 uM at -60 mV holding potential by two electrode voltage clamp assay; assay type: cell-based

Question: With `COc1ccc(-c2cc(N(Cc3ccccn3)Cc3ccccn3)nc(N)n2)c(F)c1` as the molecule, how does the “inhibition activity (active/inactive)” value read?
Answer: Active

molecular target: T3, Neuronal acetylcholine receptor; alpha3/beta4 (Homo sapiens); assay: Inhibition of human alpha3beta4 nAChR expressed in Xenopus laevis oocytes assessed as increase in channel currents at 30 uM at -60 mV holding potential by two electrode voltage clamp assay; assay type: cell-based

Question: With `COc1ccc(-c2cc(N(Cc3ccccn3)Cc3ccccn3)nc(N)n2)c(F)c1` as the molecule, how does the inhibition read?
Answer: Active

molecular target: T4, Neuronal acetylcholine receptor; alpha4/beta2 (Homo sapiens); assay: Inhibition of human (alpha4)2 (beta2)3 nAChR expressed in Xenopus laevis oocytes assessed as increase in channel currents at 30 uM at -60 mV holding potential by two electrode voltage clamp assay; assay type: cell-based

Question: For `COc1ccc(-c2cc(N(Cc3ccccn3)Cc3ccccn3)nc(N)n2)c(F)c1`, which inhibition is on record?
Answer: inactive

molecular target: T4, Neuronal acetylcholine receptor; alpha4/beta2 (Homo sapiens); assay: Inhibition of human (alpha4)3 (beta2)2 nAChR expressed in Xenopus laevis oocytes assessed as increase in channel currents at 30 uM at -60 mV holding potential by two electrode voltage clamp assay; assay type: cell-based

Question: How did the inhibition turn out when `COc1ccc(-c2cc(N(Cc3ccccn3)Cc3ccccn3)nc(N)n2)c(F)c1` was run?
Answer: inactive

molecular target: T2, Neuronal acetylcholine receptor subunit alpha-7; assay: Agonist activity at human alpha7 nAChR expressed in Xenopus laevis oocytes assessed as increase in channel currents at 30 uM at -60 mV holding potential in presence of 10 uM PNU-120596 by two electrode voltage clamp assay; assay type: cell-based; in short: as §1

Question: With `COc1ccc(-c2cc(N(Cc3ccccn3)Cc3ccccn3)nc(N)n2)c(F)c1` as the molecule, how does the Activity read?
Answer: Active

molecular target: T4, Neuronal acetylcholine receptor; alpha4/beta2 (Homo sapiens); assay: Antagonist activity at alpha4beta2 nAChR (unknown origin) transfected in HEK cells assessed as decrease in epibatidine-induced intracellular calcium release incubated for 30 mins by FRET assay

Question: How did the Ka turn out when `COc1ccc(-c2cc(N(Cc3ccccn3)Cc3ccccn3)nc(N)n2)c(F)c1` was run?
Answer: 3.2 µM

Question: With `CC(C)Oc1ccccc1-c1cc(N(Cc2ccccn2)Cc2ccccn2)nc(N)n1` as the molecule, how does the Ka read?
Answer: 1.5 µM

Question: `COc1ccccc1-c1cc(N(Cc2ccccn2)Cc2ccccn2)nc(SC)n1` was tested. Which Ka did it give?
Answer: 1.1 µM

Question: With `COc1ccccc1-c1cc(N(Cc2ccccc2)Cc2ccccn2)nc(N)n1` as the molecule, how does the Ka read?
Answer: 1.3 µM

Question: With `COc1ccccc1-c1cc(N(Cc2ccccn2)Cc2ccccn2)nc(C(F)(F)F)n1` as the molecule, how does the Ka read?
Answer: 1.7 µM

Question: With `Nc1nc(-c2ccccc2Cl)cc(N(Cc2ccccn2)Cc2ccccn2)n1` as the molecule, how does the Ka read?
Answer: 3.4 µM

molecular target: T2, Neuronal acetylcholine receptor subunit alpha-7; assay: Agonist activity at human alpha7 nAChR expressed in Xenopus laevis oocytes assessed as increase in channel currents at 30 uM at -60 mV holding potential followed washout for 211 sec and then 60 uM of Ach was applied by two electrode voltage clamp assay

Question: `COc1ccc(-c2cc(N(Cc3ccccn3)Cc3ccccn3)nc(N)n2)c(F)c1` was tested. Which Activity did it give?
Answer: inactive
